# Reference: ChEMBL document CHEMBL1158586, “Hypopigmentary action of dihydropyranocoumarin D2, a decursin derivative, as a MITF-degrading agent” (J Nat Prod, 2010)
# The source made the active and inactive calls. The calls are words filed in the database; no cut-off is given here.
# Key:
# [1] = tested on: Mel-Ab; test: Reduction of MITF level in 24 hrs serum starved mouse Mel-Ab cells […] measured after 3 hrs followed by MG132 proteasome inhibitor for 1 hr by Western blot analysis; assay type: functional
# Method in brief: (§1)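 After serum starvation, Mel-Ab cells pretreated 1 h with 25 µg/mL cycloheximide, then 1 h with 25 µM MG132 and/or 100 µM chloroquine, then 3 h with 50 µM compound. MITF detected by Western blot of whole-cell lysates.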
# [2] = tested on: Mel-Ab; test: Reduction of MITF level in 24 hrs serum starved mouse Mel-Ab cells at 50 uM measured after 24 to 72 mins by Western blot analysis; assay type: functional; settings: in the assay text read “24 to 72 hrs” for “24 to 72 mins”
# Method in brief: (§2)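 Mel-Ab cells cultured 24–72 h with 50 µM. Whole-cell lysates (10 µg protein/lane) analysed by Western blot for MITF and tyrosinase, with actin as loading control.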
# [3] = tested on: Mel-Ab; test: Induction of ERK activity in 24 hrs serum starved mouse Mel-Ab cells at 50 uM by Western blot analysis in presence of PD-98059; assay type: cell-based
# [4] = tested on: Mel-Ab; test: Inhibition of melanin synthesis in mouse Mel-Ab cells assessed as reduction in melanin synthesis at 1 to 100 uM after 4 hrs by phase-contrast microscopy; assay type: functional, cell-based; settings: in the assay text read “4 days” for “4 hrs”
# Method in brief: (§3)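 Mel-Ab melanocytes in TPA/CT-supplemented DMEM given 1–100 µM for four days. Cells photographed under phase contrast. Pellets then dissolved in 1 N NaOH, 100 °C, 30 min, spun 16000g for 20 min, supernatant OD read at 400 nm. Mean ± SD of three replicate experiments, compared with untreated control.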
# [5] = tested on: Mel-Ab; test: Reduction of tyrosinase protein level in 24 hrs serum starved mouse Mel-Ab cells at 50 uM measured after 24 to 72 mins by Western blot analysis; assay type: functional; settings: in the assay text read “24 to 72 hrs” for “24 to 72 mins”; method in brief: as §2
# [6] = tested on: Mel-Ab; test: Reduction of MITF level in 24 hrs serum starved mouse Mel-Ab cells at 50 uM measured after 3 hrs by Western blot analysis in presence of PD-98059
# [7] = Inhibition of melanin synthesis in mouse Mel-Ab cells assessed as reduction in melanin synthesis at 50 uM after 4 hrs by phase-contrast microscopy in presence of PD-98059 ERK pathway inhibitor; assay type: functional, cell-based; settings: in the assay text read “4 days” for “4 hrs”
# Method in brief: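 Mel-Ab cells pretreated 1 h with 20 µM PD98059, then cultured four days with 50 µM compound. Phase-contrast photography, then melanin read as OD 400 nm after dissolving pellets in 1 N NaOH at 100 °C. Triplicate determinations, mean ± SD.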
# [8] = tested on: Mel-Ab; test: Reduction of MITF level in 24 hrs serum starved mouse Mel-Ab cells […] measured after 3 hrs followed by chloroquine lysosomal proteolysis inhibitor for 1 hr by Western blot analysis; assay type: functional; method in brief: as §1
# [9] = biological target: T1, Microphthalmia-associated transcription factor (Mus musculus) (UniProt Q08874); test: Down regulation of MITF activity in 24 hrs serum starved mouse Mel-Ab cells at 50 uM measured after 60 to 360 mins by Western blot analysis; assay type: cell-based
# T1 sequence (whole entry): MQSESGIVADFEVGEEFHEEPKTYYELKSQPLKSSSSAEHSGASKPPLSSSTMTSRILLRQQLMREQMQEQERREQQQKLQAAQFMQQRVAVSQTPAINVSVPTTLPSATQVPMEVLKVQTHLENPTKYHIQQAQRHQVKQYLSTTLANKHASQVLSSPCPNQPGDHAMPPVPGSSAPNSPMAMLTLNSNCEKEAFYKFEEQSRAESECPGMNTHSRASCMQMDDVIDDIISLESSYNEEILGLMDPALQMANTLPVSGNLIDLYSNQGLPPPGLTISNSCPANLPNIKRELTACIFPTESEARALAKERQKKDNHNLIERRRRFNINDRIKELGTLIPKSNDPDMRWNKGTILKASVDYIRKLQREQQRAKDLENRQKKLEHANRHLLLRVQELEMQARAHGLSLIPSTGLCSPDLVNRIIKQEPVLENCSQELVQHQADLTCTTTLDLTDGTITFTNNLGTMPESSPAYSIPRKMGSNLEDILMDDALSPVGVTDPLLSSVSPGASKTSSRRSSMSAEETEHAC
# Method in brief: (§4)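 Mel-Ab cells serum-starved 24 h, then given 50 µM for the indicated times up to 360 min. Whole-cell lysates run at 10 µg protein per lane by SDS-PAGE and blotted on PVDF. Probed with 1:1000 antibodies to phospho-ERK, phospho-Akt, MITF and tyrosinase; actin served as loading control.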
# [10] = biological target: T2, Tyrosinase (Mus musculus) (UniProt P11344); test: Inhibition of tyrosinase activity in mouse Mel-Ab cells assessed as inhibition of melanogenesis at 1 to 100 uM by ELISA
# T2 sequence (whole entry): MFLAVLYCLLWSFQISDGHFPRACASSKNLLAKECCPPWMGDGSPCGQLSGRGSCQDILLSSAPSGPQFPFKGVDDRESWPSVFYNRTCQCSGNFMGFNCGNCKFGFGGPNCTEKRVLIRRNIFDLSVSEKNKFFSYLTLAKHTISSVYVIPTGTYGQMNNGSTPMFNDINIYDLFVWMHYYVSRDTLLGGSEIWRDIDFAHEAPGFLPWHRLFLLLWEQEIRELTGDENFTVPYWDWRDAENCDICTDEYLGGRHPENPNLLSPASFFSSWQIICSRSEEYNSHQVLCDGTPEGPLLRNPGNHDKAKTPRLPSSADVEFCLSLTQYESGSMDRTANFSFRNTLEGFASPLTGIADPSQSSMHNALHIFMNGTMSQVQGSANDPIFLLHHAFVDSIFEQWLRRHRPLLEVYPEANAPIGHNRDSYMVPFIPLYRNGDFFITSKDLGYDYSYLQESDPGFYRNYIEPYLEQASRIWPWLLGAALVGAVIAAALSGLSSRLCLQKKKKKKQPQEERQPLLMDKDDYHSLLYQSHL
# [11] = tested on: Mel-Ab; test: Reduction of MITF level in 24 hrs serum starved mouse Mel-Ab cells at 25 ug/ml measured after 3 hrs followed by MG132/chloroquine for 1 hr by Western blot analysis; assay type: functional; settings: 50 uM, in the assay text read “50 uM” for “25 ug/ml”; method in brief: as §1
# [12] = tested on: Mel-Ab; test: Cytotoxicity against mouse Mel-Ab cells at 1 to 100 uM after 24 hrs by crystal violet assay; assay type: functional, cell-based
# Method in brief: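 Mel-Ab (spontaneously immortalized mouse melanocytes; DMEM, 10% FBS, 100 nM TPA, 1 nM CT, 37 °C, 5% CO2) exposed 24 h to 1, 10, 50, 100 µM. Crystal violet staining (0.1% in 10% ethanol, 5 min, room temperature), four water rinses, dye extracted with 95% ethanol, absorbance read at 590 nm.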
# [13] = tested on: Mel-Ab; test: Induction of ERK activity in 24 hrs serum starved mouse Mel-Ab cells at 50 uM by Western blot analysis; assay type: cell-based; method in brief: as §4
# [14] = tested on: Mel-Ab; test: Inhibition of melanin synthesis in mouse Mel-Ab cells assessed as in melanin content after 4 hrs by ELISA; assay type: functional, cell-based; settings: in the assay text read “4 days” for “4 hrs”; method in brief: as §3
structure (smiles),measurement,setting,value
CC1(C)Oc2cc3oc(=O)ccc3cc2C[C@@H]1OC(=O)/C=C/c1ccccc1,Activity,[1],inactive
same,Activity,[2],Active
same,Activity,[3],inactive
same,Activity,[4],Active
same,Activity,[5],Active
same,Activity,[6],inactive
same,Activity,[7],inactive
same,Activity,[8],inactive
same,Activity,[9],Active
same,Activity,[10],Active
same,Activity,[11],Active
same,Activity,[12],inactive
same,Activity,[13],Active
same,Activity,[14],Dose-dependent effect
